Each block holds one molecule with its values, some of them ahead of it. The source made the active and inactive calls. The calls are words filed in the database; no cut-off is given here.
Columns and labels:
[1] = biological target: T1, Prostaglandin E2 receptor EP3 subtype (Homo sapiens, UniProt P43115); test: Agonist activity at recombinant human EP3v6 receptor expressed in melanophores assessed as induction of pigment redistribution up to 10 uM after 90 mins; settings: 1.5 h
T1 sequence (P43115 whole entry): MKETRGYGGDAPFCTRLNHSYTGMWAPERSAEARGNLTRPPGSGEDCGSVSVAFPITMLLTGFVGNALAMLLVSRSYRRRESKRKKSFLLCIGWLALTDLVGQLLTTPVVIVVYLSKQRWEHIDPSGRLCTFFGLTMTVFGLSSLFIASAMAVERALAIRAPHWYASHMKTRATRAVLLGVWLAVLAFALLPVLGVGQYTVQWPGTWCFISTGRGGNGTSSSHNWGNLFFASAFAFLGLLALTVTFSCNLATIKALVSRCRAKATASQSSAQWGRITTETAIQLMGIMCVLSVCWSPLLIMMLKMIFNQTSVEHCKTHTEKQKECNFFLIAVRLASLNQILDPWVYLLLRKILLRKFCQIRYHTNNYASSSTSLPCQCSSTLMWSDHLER
In short: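 Melanophores electroporated with 20 μg human EP3v6 plasmid per 400 μL cells, grown 48 h at 27 °C. Assay buffer 0.7× PBS pH 7.3 with 20 nM melatonin to aggregate pigment, 90 min at room temperature, 650 nm baseline; compounds added (10-point, 5-fold dilutions, top 10 μM final), 90 min room temperature, absorbance reread.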

[2] = Total clearance in Sprague-Dawley rat plasma at 2 mg/kg, iv or 10 mg/kg, po; assay type: ADME, organism-based
[3] = Volume of distribution at steady state in Sprague-Dawley rat at 2 mg/kg, iv or 10 mg/kg, po; assay type: ADME, organism-based; settings: in vivo
[4] = system: Rattus norvegicus; test: AUC (0 to infinity) in Sprague-Dawley rat at 10 mg/kg, po; assay type: ADME, organism-based; design: dose 10 mg/kg, route oral, time infinity; settings: in vivo
In short: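 Sprague-Dawley rats, single oral dose of 10.0 mg/kg; AUC0-inf from plasma concentrations.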

[5] = system: Rattus norvegicus; test: Inhibition of right ventricle hypertrophic response in Sprague-Dawley rat monocrotaline model of pulmonary arterial hypertension assessed as reduction of MCT-induced increase in ratio of right ventricular weight to left ventricle plus septum weight administered via oral gavage twice daily for 21 consecutive days starting 24 hrs after monocrotaline challenge; assay type: functional
In short: (§1)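 Male rats given 60 mg/kg monocrotaline sc on day 1 (sham: saline) under 30 mg/kg ip pentobarbital; from next day for 20 days dosed by oral gavage twice daily at 10 or 30 mg/kg in 20% HPBCD in saline (vehicle control). Day 21: RV/(LV+S) weights; mPAP via catheter under 60 mg/kg pentobarbital (30 mg/kg group, n = 5); H&E lung sections, 5 animals/group.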

[6] = biological target: Prostaglandin E2 receptor EP2 subtype (Homo sapiens) (UniProt P43116); test: Agonist activity at recombinant human EP2 receptor expressed in CHO-K1 cells assessed as increase in intracellular cAMP level up to 10 uM after 1 hr incubation by HTRF method; assay type: functional, cell-based
[7] = biological target: Prostaglandin E2 receptor EP4 subtype (Homo sapiens) (UniProt P35408); test: Agonist activity at recombinant human EP4 receptor expressed in CHO-K1 cells assessed as increase in intracellular cAMP level up to 10 uM after 1 hr incubation by HTRF method; assay type: functional, cell-based
[8] = biological target: T2, Prostacyclin receptor (Homo sapiens, UniProt P43119); test: Agonist activity at IP receptor in PAH patient-derived primary pulmonary arterial smooth muscle cells assessed as induction of cAMP levels after 1 hr by HTRF method; assay type: functional
[9] = biological target: T2, Prostacyclin receptor; test: Ratio of IC50 for IP receptor in human primary platelets to EC50 for recombinant human IP receptor expressed in CHO-K1 cells; assay type: cell-based
[10] = Selectivity ratio of EC50 for recombinant rat IP receptor expressed in CHO-K1 cells to EC50 for recombinant human IP receptor expressed in CHO-K1 cells; assay type: cell-based
[11] = system: Rattus norvegicus; test: Cardioprotective effect in Sprague-Dawley rat monocrotaline model of pulmonary arterial hypertension assessed as reduction of MCT-induced increase of pulmonary arterial pressue at 30 mg/kg administered via oral gavage twice daily for 21 consecutive days starting 24 hrs after monocrotaline challenge; assay type: functional, organism-based; in short: as §1
[12] = system: Rattus norvegicus; test: Inhibition of hypertrophic response in Sprague-Dawley rat monocrotaline model of pulmonary arterial hypertension assessed as reduction of MCT-induced increase in pulmonary vessel wall thickness at 30 mg/kg administered via oral gavage twice daily for 21 consecutive days starting 24 hrs after monocrotaline challenge by morphometric analysis; assay type: functional, organism-based; in short: as §1
[13] = Total clearance in Beagle dog at 0.2 mg/kg, iv; assay type: ADME, organism-based, Canis lupus familiaris; settings: in vivo
[14] = Total clearance in cynomolgus monkey at 0.1 mg/kg, iv; assay type: ADME, organism-based, Macaca fascicularis; settings: in vivo
[15] = Volume of distribution at steady state in Beagle dog at 0.2 mg/kg, iv; assay type: ADME, organism-based, Canis lupus familiaris; settings: in vivo
[16] = Volume of distribution at steady state in cynomolgus monkey at 0.1 mg/kg, iv; assay type: ADME, organism-based, Macaca fascicularis; settings: in vivo
[17] = Drug metabolism in bile-duct cannulated rat bile assessed as 2-(2-(((1r,4r)-4-(((4-chlorophenyl)(phenyl)carbamoyloxy)methyl)cyclohexyl)methoxy)acetoxy)ethanesulfonic acid formation; assay type: ADME
[18] = system: Plasma; test: Drug metabolism in bile-duct cannulated rat plasma assessed as 2-(((1r,4r)-4-(((4-chlorophenyl)(4-hydroxyphenyl)carbamoyloxy)methyl)cyclohexyl)methoxy)acetic acid formation; assay type: ADME, cell-free
[19] = system: Plasma; test: Drug metabolism in bile-duct cannulated rat plasma assessed as 2-(2-(((1r,4r)-4-(((4-chlorophenyl)(4-hydroxyphenyl)carbamoyloxy)methyl)cyclohexyl)methoxy)acetoxy)ethanesulfonic acid formation; assay type: ADME, cell-free
[20] = system: Rattus norvegicus; test: Unbound Cmax in Sprague-Dawley rat at 10 mg/kg, po administered via gavage as single dose; assay type: ADME, organism-based; settings: in vivo
[21] = Drug uptake in bile-duct cannulated rat bile; assay type: ADME; settings: in vivo
[22] = Drug uptake in bile-duct cannulated rat urine; assay type: ADME; settings: in vivo
[23] = system: Plasma; test: Drug uptake in bile-duct cannulated rat plasma; assay type: ADME, cell-free
[24] = biological target: Prostacyclin receptor (Rattus norvegicus) (UniProt P43253); test: Intrinsic activity at recombinant rat IP receptor expressed in CHO-K1 cells assessed as increase in intracellular cAMP level at 10 uM after 1 hr incubation by HTRF method relative to iloprost; assay type: functional, cell-based
In short: (§2)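 Stably transfected CHO-K1 clones with receptor expression kept minimal to avoid receptor reserve. Cells at 200 000/mL in PBS with 1 mM IBMX and 0.2% BSA. 10-point 5-fold dilution series, top 10 μM, tested in triplicate plates, 1 h at room temperature. HTRF cAMP read by time-resolved fluorescence.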

[25] = biological target: T2, Prostacyclin receptor; test: Intrinsic activity at recombinant human IP receptor expressed in CHO-K1 cells assessed as increase in intracellular cAMP level at 10 uM after 1 hr incubation by HTRF method relative to iloprost; assay type: functional, cell-based; in short: as §2
[26] = biological target: T3, Prostaglandin D2 receptor (Homo sapiens) (UniProt Q13258); test: Intrinsic activity at recombinant human DP1 receptor expressed in CHO-K1 cells assessed as increase in intracellular cAMP level after 1 hr incubation by HTRF method relative to prostaglandin D2; assay type: functional, cell-based
T3 sequence (whole entry): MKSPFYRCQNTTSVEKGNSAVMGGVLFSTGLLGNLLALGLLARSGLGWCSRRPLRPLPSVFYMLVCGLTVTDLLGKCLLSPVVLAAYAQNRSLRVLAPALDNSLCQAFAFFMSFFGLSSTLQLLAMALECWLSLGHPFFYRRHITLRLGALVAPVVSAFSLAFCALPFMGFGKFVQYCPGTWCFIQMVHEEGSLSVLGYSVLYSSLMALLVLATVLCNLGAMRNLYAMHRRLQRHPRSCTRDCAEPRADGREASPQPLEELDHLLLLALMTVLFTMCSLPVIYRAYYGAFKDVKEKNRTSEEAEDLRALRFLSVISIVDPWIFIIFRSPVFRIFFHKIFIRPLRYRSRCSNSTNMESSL
In short: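 CHO-K1 clonal line stably expressing DP1 at minimal level; HTRF cAMP assay, 1 h incubation at room temperature, time-resolved fluorescence read-out.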

[27] = Half life in human microsomes; assay type: ADME, Microsome
[28] = Half life in rat microsomes; assay type: ADME, Microsome

T2 sequence (P43119 whole entry): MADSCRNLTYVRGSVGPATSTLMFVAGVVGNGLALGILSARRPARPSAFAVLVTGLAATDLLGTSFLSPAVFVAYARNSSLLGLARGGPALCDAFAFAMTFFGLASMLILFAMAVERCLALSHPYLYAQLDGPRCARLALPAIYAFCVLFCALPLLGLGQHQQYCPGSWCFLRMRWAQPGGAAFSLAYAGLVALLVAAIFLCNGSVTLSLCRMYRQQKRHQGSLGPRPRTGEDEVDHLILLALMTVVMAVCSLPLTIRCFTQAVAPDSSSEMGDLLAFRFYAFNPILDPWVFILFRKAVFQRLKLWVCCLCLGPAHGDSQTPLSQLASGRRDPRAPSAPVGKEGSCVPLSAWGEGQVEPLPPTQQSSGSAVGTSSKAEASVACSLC
Prostaglandin E2 receptor EP4 subtype (Homo sapiens), sequence (P35408 whole entry): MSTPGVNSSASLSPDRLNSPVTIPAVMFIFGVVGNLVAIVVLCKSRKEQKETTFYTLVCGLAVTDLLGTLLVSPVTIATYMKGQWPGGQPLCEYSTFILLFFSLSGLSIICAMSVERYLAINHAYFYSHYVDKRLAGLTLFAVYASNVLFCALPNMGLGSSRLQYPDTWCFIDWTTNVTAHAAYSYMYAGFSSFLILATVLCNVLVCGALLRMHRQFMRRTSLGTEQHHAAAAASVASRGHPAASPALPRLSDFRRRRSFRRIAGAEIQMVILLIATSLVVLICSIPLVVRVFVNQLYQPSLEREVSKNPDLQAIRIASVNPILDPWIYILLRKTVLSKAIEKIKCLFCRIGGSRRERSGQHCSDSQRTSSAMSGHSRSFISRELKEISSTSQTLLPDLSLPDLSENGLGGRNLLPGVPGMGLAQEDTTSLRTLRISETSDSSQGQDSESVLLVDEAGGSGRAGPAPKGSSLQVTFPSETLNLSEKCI
Prostaglandin E2 receptor EP2 subtype (Homo sapiens), sequence (P43116 whole entry): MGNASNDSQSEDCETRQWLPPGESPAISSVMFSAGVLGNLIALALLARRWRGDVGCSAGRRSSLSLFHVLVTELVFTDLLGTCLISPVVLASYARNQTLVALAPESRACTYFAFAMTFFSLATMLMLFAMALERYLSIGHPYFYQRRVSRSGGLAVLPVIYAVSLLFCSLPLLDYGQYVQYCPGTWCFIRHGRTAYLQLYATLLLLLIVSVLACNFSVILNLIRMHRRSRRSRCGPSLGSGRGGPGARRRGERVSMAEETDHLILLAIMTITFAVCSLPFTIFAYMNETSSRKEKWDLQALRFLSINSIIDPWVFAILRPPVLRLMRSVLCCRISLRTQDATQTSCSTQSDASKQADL
Prostacyclin receptor (Rattus norvegicus), sequence (P43253 whole entry): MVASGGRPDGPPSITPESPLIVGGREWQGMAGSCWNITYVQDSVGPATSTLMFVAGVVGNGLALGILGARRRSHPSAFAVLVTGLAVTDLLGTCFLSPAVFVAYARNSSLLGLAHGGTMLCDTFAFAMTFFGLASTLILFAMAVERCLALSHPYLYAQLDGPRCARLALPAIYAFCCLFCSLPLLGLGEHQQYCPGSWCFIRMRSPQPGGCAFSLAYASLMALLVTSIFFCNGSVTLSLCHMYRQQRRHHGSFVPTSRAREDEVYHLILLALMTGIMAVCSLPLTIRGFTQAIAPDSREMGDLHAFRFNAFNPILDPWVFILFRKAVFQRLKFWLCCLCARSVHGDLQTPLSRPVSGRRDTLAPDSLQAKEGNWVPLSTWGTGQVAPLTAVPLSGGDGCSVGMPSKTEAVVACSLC

Activity [1]: Active
SMILES: CC#CCC(C)[C@H](O)/C=C/[C@@H]1[C@H]2C/C(=C/CCCC(=O)O)C[C@H]2C[C@H]1O (some centres not stated) [ILOPROST]

clearance [2]: 20 mL/min/kg
Vd [3]: 2.74 L/kg
AUC [4]: 7.9 µg·h/mL
Activity [6]: inactive
Activity [7]: inactive
Activity [8]: Active
Ratio IC50/EC50 [9]: 2 to 10
Activity [1]: Active
SMILES: O=C(O)COC[C@H]1CC[C@H](COC(=O)N(c2ccccc2)c2cccc(F)c2)CC1
inhibition [5]: Dose-dependent effect
Ratio EC50 [10]: 10 to 30

Ratio IC50/EC50 [9]: 2 to 10
SMILES: Cc1ccc(N(C(=O)OC[C@H]2CC[C@H](COCC(=O)O)CC2)c2ccccc2)cc1
Ratio EC50 [10]: 10 to 30

clearance [2]: 7.12 mL/min/kg
AUC [4]: 14.6 µg·h/mL
Activity [6]: inactive
Activity [7]: inactive
clearance [13]: 3.37 mL/min/kg
clearance [14]: 14.7 mL/min/kg
Vd [15]: 0.308 L/kg
Vd [16]: 10.1 L/kg
Drug metabolism [18]: Metabolite_Detected
fCmax [20]: 100 nM
Activity [1]: Active
Drug uptake [21]: Active
Drug uptake [22]: Active
Drug uptake [23]: Active
SMILES: O=C(O)COC[C@H]1CC[C@H](COC(=O)N(c2ccccc2)c2ccc(Cl)cc2)CC1
inhibition [5]: Dose-dependent effect
Activity [11]: Active
inhibition [12]: Active
Drug metabolism [17]: Metabolite_Detected
Drug metabolism [19]: Metabolite_Detected

Ratio IC50/EC50 [9]: 2 to 10
SMILES: O=C(O)COC[C@H]1CC[C@H](COC(=O)N(c2ccc(Cl)cc2)c2cccc(F)c2)CC1
Ratio EC50 [10]: 10 to 30

Ratio IC50/EC50 [9]: 2 to 10
SMILES: O=C(O)COC[C@H]1CC[C@H](COC(=O)N(c2ccccc2)c2ccccc2)CC1
Ratio EC50 [10]: 10 to 30

Ratio IC50/EC50 [9]: 2 to 10
SMILES: O=C(O)COC[C@H]1CC[C@H](COC(=O)N(c2cccc(F)c2)c2ccc(Cl)c(F)c2)CC1
Ratio EC50 [10]: 10 to 30

Vd [3]: 6.3 L/kg
AUC [4]: 1.9 µg·h/mL
Ratio IC50/EC50 [9]: 2 to 10
SMILES: COc1cccc(N(C(=O)OC[C@H]2CC[C@H](COCC(=O)O)CC2)c2ccccc2)c1
Ratio EC50 [10]: 10 to 30

Ratio IC50/EC50 [9]: 2 to 10
SMILES: O=C(O)COC[C@H]1CC[C@H](COC(=O)N(c2ccccc2)c2ccc(F)c(Cl)c2)CC1
Ratio EC50 [10]: 10 to 30

Activity [8]: Active
SMILES: CC(C)N(CCCCOCC(=O)O)c1cnc(-c2ccccc2)c(-c2ccccc2)n1

Ratio IC50/EC50 [9]: 2 to 10
SMILES: COc1ccc(N(C(=O)OC[C@H]2CC[C@H](COCC(=O)O)CC2)c2cccc(F)c2)cc1
Ratio EC50 [10]: 10 to 30

Intrinsic activity [24]: 88%
Intrinsic activity [25]: 80%
Intrinsic activity [26]: 30%
half-life [27]: > 60 min
half-life [28]: > 60 min
SMILES: O=C(O)COC[C@H]1CC[C@@H](COC(=O)N(c2ccccc2)c2cccc(Cl)c2)CC1
